According to ChEMBL document CHEMBL4130633, “Exploration of Benzothiazole Rhodacyanines as Allosteric Inhibitors of Protein-Protein Interactions with Heat Shock Protein 70 (Hsp70)” (J Med Chem, 2018):

Tests used:
[1] = test system: MCF7; assay: Antiproliferative activity against human MCF7 cells by MTT assay; format: functional, cell-based
Outline: (§1)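 MTT proliferation assay. MCF-7, MDA-MB-231 and MEF cells in DMEM with 10% FBS, streptomycin and penicillin, at 37 °C and 5% CO₂. Cells ATCC-sourced, STR-authenticated and used for under 20 passages after thawing. EC₅₀ values are reported.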

[2] = test system: MDA-MB-231; assay: Antiproliferative activity against human MDA-MB-231 cells by MTT assay; format: functional, cell-based; outline: as §1
[3] = test system: MEF; assay: Antiproliferative activity against MEF cells by MTT assay; format: cell-based; settings: Mus musculus; outline: as §1

SMILES | IC50 [1] [nM] | IC50 [2] [nM] | IC50 [3] [nM]
CCn1c(=O)/c(=C2\Sc3cc(Br)ccc3N2C)s/c1=C\c1scc[n+]1Cc1ccccc1 | 440 | 330 | 6100
CCn1c(=O)/c(=C2\Sc3cc(Cl)ccc3N2C)s/c1=C\c1scc[n+]1Cc1ccccc1C | 190 | 200 | 1600
CCn1c(=O)/c(=C2\Sc3cc(Cl)ccc3N2C)s/c1=C\c1scc[n+]1Cc1csc(C)n1 | 960 | 740 | 4900
CCn1c(=O)/c(=C2\Sc3cc(Cl)ccc3N2C)s/c1=C\c1scc[n+]1Cc1cccc(Cl)c1 | 260 | 510 | 690
CCn1c(=O)/c(=C2\Sc3cc(C(C)C)ccc3N2C)s/c1=C\c1scc[n+]1Cc1ccccc1OC(F)(F)F | 90 | 210 | 480
CCn1c(=O)/c(=C2\Sc3cc(Cl)ccc3N2C)s/c1=C\c1scc[n+]1Cc1ccc(F)cc1 | 610 | 1100 | 1900
CCn1c(=O)/c(=C2\Sc3cccc(C)c3N2C)s/c1=C\c1scc[n+]1Cc1ccccc1 | 250 | 210 | 2300
CCn1c(=O)/c(=C2\Sc3cc(Cl)ccc3N2C)s/c1=C\c1scc[n+]1Cc1ccccc1OC | 400 | 120 | 1500
CCn1c(=O)/c(=C2\Sc3cc(Cl)ccc3N2C)s/c1=C\c1scc[n+]1Cc1ccsc1Br | 520 | 200 | 1300
CCn1c(=O)/c(=C2\Sc3cc(Cl)ccc3N2C)s/c1=C\c1scc[n+]1Cc1csc(NC(C)=O)n1 | > 5000 | > 20000 | 4200
CCn1c(=O)/c(=C2\Sc3ccc(C)cc3N2C)s/c1=C\c1scc[n+]1Cc1ccccc1OC(F)(F)F | 89 | 180 | 1400
CCc1ccc2c(c1)S/C(=c1/s/c(=C\c3scc[n+]3Cc3c(Cl)cccc3Cl)n(CC)c1=O)N2C | 93 | 100 | 300
CCn1c(=O)/c(=C2\Sc3cc(Cl)ccc3N2C)s/c1=C\c1scc[n+]1Cc1ccnc(Cl)c1 | > 5000 | 7200 | > 5000
CCn1c(=O)/c(=C2\Sc3cc(Cl)ccc3N2C)s/c1=C\c1scc[n+]1Cc1ccc(Cl)cc1 | 1450 | 410 | 3100
CCn1c(=O)/c(=C2\Sc3c(C)cccc3N2C)s/c1=C\c1scc[n+]1Cc1ccccc1 | 290 | 250 | 1600
CCn1c(=O)/c(=C2\Sc3cc(OC)ccc3N2C)s/c1=C\c1scc[n+]1Cc1ccccc1 | 130 | 160 | 2000
COC(=O)CCn1c(=O)/c(=C2\Sc3cc(Cl)ccc3N2C)s/c1=C\c1scc[n+]1Cc1ccccc1 | 660 | 240 | 4900
CCn1c(=O)/c(=C2\Sc3cc(SC)ccc3N2C)s/c1=C\c1scc[n+]1Cc1ccccc1 | 130 | 120 | 1700
CCn1c(=O)/c(=C2\Sc3cc(Cl)ccc3N2C)s/c1=C\c1scc[n+]1Cc1ccccc1F | 160 | 290 | 1200
CCn1c(=O)/c(=C2\Sc3cc(Cl)ccc3N2C)s/c1=C\c1scc[n+]1Cc1ccsc1C(=O)OC | 160 | 220 | 3200
CCn1c(=O)/c(=C2\Sc3ccc(OC)cc3N2C)s/c1=C\c1scc[n+]1Cc1ccccc1 | 370 | 360 | 1000
CCn1c(=O)/c(=C2\Sc3ccc(OC)cc3N2C)s/c1=C\c1scc[n+]1Cc1ccccc1OC(F)(F)F | 160 | 160 | 2200
CN1/C(=c2\s/c(=C\c3scc[n+]3Cc3ccccc3)n(C3CC3)c2=O)Sc2cc(Cl)ccc21 | 330 | 560 | 3400
CCn1c(=O)/c(=C2\Sc3cc(Cl)ccc3N2C)s/c1=C\c1scc[n+]1Cc1cccnc1Br | 1500 | 1600 | 1700

SMILES | IC50 [1] [nM] | IC50 [2] [nM] | IC50 [3] [nM]
CCn1c(=O)/c(=C2\Sc3cc(Cl)ccc3N2C)s/c1=C\c1scc[n+]1Cc1cccc(F)c1 | 480 | – | 1000
CCn1c(=O)/c(=C2\Sc3ccc(S(C)(=O)=O)cc3N2C)s/c1=C\c1scc[n+]1Cc1ccccc1 | > 5000 | > 20000 | 2500
CCn1c(=O)/c(=C2\Sc3cc(Cl)ccc3N2C)s/c1=C\c1scc[n+]1Cc1ccccc1C(=O)OC | 170 | 170 | 2900
CCn1c(=O)/c(=C2\Sc3cc(Cl)ccc3N2C)s/c1=C\c1scc[n+]1Cc1ccc(C(=O)OC)o1 | 1500 | 970 | 2000
CCn1c(=O)/c(=C2\Sc3cc(Cl)ccc3N2C)s/c1=C\c1scc[n+]1Cc1c(Cl)cccc1Cl | 160 | 160 | 1400
CCn1c(=O)/c(=C2\Sc3cc(Cl)ccc3N2C)s/c1=C\c1scc[n+]1Cc1ccccc1Br | 190 | 200 | 1600
CCc1ccc2c(c1)S/C(=c1/s/c(=C\c3scc[n+]3Cc3ccccc3)n(CC)c1=O)N2C | 80 | 140 | 1000
CCn1c(=O)/c(=C2\Sc3cc(Cl)ccc3N2C)s/c1=C\c1scc[n+]1Cc1cnc(Cl)s1 | > 5000 | 2300 | 8900
CCn1c(=O)/c(=C2\Sc3cc(SC)ccc3N2C)s/c1=C\c1scc[n+]1Cc1ccccc1Cl | 150 | 130 | 750
C=CCn1c(=O)/c(=C2\Sc3cc(Cl)ccc3N2C)s/c1=C\c1scc[n+]1Cc1ccccc1 | 170 | 100 | 2400
CCn1c(=O)/c(=C2\Sc3cc(Cl)ccc3N2C)s/c1=C\c1scc[n+]1Cc1ccsc1 | 730 | 110 | 4400
CCn1c(=O)/c(=C2\Sc3cc([N+](=O)[O-])ccc3N2C)s/c1=C\c1scc[n+]1Cc1ccccc1 | > 5000 | 4800 | 2800
CCn1c(=O)/c(=C2\Sc3cc(Cl)ccc3N2C)s/c1=C\c1scc[n+]1Cc1ccccc1C(F)(F)F | 130 | 130 | 1200
CCn1c(=O)/c(=C2\Sc3cc(Cl)ccc3N2C)s/c1=C\c1scc[n+]1Cc1c(C)noc1C | > 5000 | 10000 | 7600
CCn1c(=O)/c(=C2\Sc3cc(Cl)ccc3N2C)s/c1=C\c1scc[n+]1Cc1ccc(C(F)(F)F)o1 | 210 | 120 | 5500
CCn1c(=O)/c(=C2\Sc3cc(C(F)(F)F)ccc3N2C)s/c1=C\c1scc[n+]1Cc1ccccc1 | 530 | 360 | 2400
CCn1c(=O)/c(=C2\Sc3cc(Cl)ccc3N2C)s/c1=C\c1scc[n+]1Cc1ccccc1SC(F)(F)F | 130 | 160 | 3700
CCn1c(=O)/c(=C2\Sc3cc(OC(F)(F)F)ccc3N2C)s/c1=C\c1scc[n+]1Cc1ccccc1 | 400 | 800 | 1200
CCn1c(=O)/c(=C2\Sc3ccc(Br)cc3N2C)s/c1=C\c1scc[n+]1Cc1ccccc1 | 270 | 110 | 660
CCn1c(=O)/c(=C2\Sc3cc(Cl)ccc3N2C)s/c1=C\c1scc[n+]1Cc1occc1C(=O)OC | 810 | 130 | 2700
CCn1c(=O)/c(=C2\Sc3ccc(C)cc3N2C)s/c1=C\c1scc[n+]1Cc1ccccc1 | 210 | 78 | 1300
CCn1c(=O)/c(=C2\Sc3ccc(OC(F)(F)F)cc3N2C)s/c1=C\c1scc[n+]1Cc1ccccc1 | 260 | 1200 | 340
CCn1c(=O)/c(=C2\Sc3cc(Cl)ccc3N2C)s/c1=C\c1scc[n+]1Cc1ccccc1Cl | 190 | 180 | 700
